Data reported in ChEMBL document CHEMBL1137467, “Synthesis and structure-activity relationships of novel 1-arylmethyl-3-aryl-1H-pyrazole-5-carbohydrazide derivatives as potential agents against A549 lung cancer cells” (Bioorg Med Chem, 2007).
Activity calls are given as the source filed them. The rule behind the calls is not given here.

What was measured:
A549 [1] = experiment: Reduction of cell viability of human A549 cells at 80 uM after 48 hrs by MTT assay; assay type: functional
Summary of the method: (§1)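 Compounds dissolved in DMSO, final DMSO below 0.1% (v/v) in culture medium. Cells seeded in 96-well plates and treated at 10–80 μM for 24 or 48 h. Viability by MTT assay with absorbance read at 570 nm. Controls were untreated medium and 0.1% DMSO vehicle.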

[2] = Lipophilicity, log P of the compound; assay type: physicochemical; conditions: octanol/water
A549 [3] = experiment: Induction of apoptosis in A549 cells assessed as LDH release at 40 uM after 48 hrs; assay type: functional, cell-based; conditions: Homo sapiens
Summary of the method: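 Culture medium collected after 48 h treatment at 40 μM and assayed for LDH release, compared against an untreated control group; n = 3.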

A549 [4] = experiment: Reduction of cell viability of human A549 cells at 40 uM after 24 hrs by MTT assay; assay type: functional; summary of the method: as §1
A549 [5] = experiment: Effect on nuclear fragmentation in human A549 cells at 40 uM after 48 hrs by AO staining method; assay type: functional, cell-based
Summary of the method: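 Cells cultured 48 h in fresh medium with 0 or 40 μM compound, then stained with 5 μg/ml acridine orange at room temperature. Chromatin condensation and DNA fragmentation imaged by laser scanning confocal/fluorescence microscopy. Images representative of three independent experiments.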

A549 [6] = experiment: Reduction of cell viability of human A549 cells at 40 uM after 48 hrs by MTT assay; assay type: functional; summary of the method: as §1
A549 [7] = experiment: Growth inhibition of human A549 cells after 48 hrs; assay type: functional, cell-based; conditions: A549, 24 h, in the assay text read “after 24 hrs” for “after 48 hrs”
A549 [8] = experiment: Growth inhibition of human A549 cells after 24 hrs; assay type: functional, cell-based; conditions: A549, 48 h, in the assay text read “after 48 hrs” for “after 24 hrs”; summary of the method: as §1
A549 [9] = experiment: Effect on cell morphology in human A549 cells assessed as cell shrinkage at 40 uM after 48 hrs; assay type: functional, cell-based
Summary of the method: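 Cells exposed to 40 μM compound for 24 h and 48 h, then inspected under a phase contrast microscope for shrinkage. Untreated cells served as control.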

logP [2]	IC50 (A549 [7])	IC50 (A549 [8])	Structure (SMILES)	Activity (A549 [1])	Activity (A549 [3])	Activity (A549 [4])	Activity (A549 [5])	Activity (A549 [6])	Activity (A549 [9])
4.94	68.3 µM	18.5 µM	CC(C)(C)c1ccc(Cn2nc(-c3ccc(Cl)cc3)cc2C(=O)NN)cc1	13%	Active	52%	Active	26%	–
2.76	240 µM	–	COc1ccc(-c2cc(C(=O)NN)n(Cc3ccc(Cl)nc3)n2)cc1	–	–	–	–	–	–
2.52	224 µM	67.7 µM	NNC(=O)c1cc(-c2ccccc2)nn1Cc1ccc(Cl)nc1	–	–	–	–	–	–
2.73	440 µM	–	NNC(=O)c1cc(-c2ccccc2)nn1Cc1ccccc1	–	–	–	–	–	–
4.49	66.2 µM	26.6 µM	CC(C)(C)c1ccc(Cn2nc(-c3ccccc3)cc2C(=O)NN)cc1	15%	Active	52%	Active	26%	Active
3.12	121 µM	30.2 µM	NNC(=O)c1cc(-c2ccc(Cl)cc2)nn1Cc1ccc(Cl)nc1	–	–	–	–	–	–
4.6	49.9 µM	23.9 µM	COc1ccc(-c2cc(C(=O)NN)n(Cc3ccc(C(C)(C)C)cc3)n2)cc1	6%	Active	52%	Active	26%	–
3.24	232 µM	38.7 µM	NNC(=O)c1cc(-c2ccc(Cl)cc2)nn1Cc1ccccc1	–	–	–	–	–	–
2.87	550 µM	–	COc1ccc(-c2cc(C(=O)NN)n(Cc3ccccc3)n2)cc1	–	–	–	–	–	–
